Reference: article PMC5689068 (ACS chemical neuroscience, 2016)
Read-outs that look alike come from different tables or passages of the source. Where a SMILES comes first, the peptide text is derived from it. [ ]: non-standard residue; d: D form. Oic = O=C(O)[C@@H]1C[C@@H]2CCCC[C@@H]2N1; dTic = O=C(O)[C@H]1Cc2ccccc2CN1; 2Thi = N[C@@H](Cc1cccs1)C(=O)O; Nle = CCCC[C@H](N)C(=O)O; Orn = NCCC[C@H](N)C(=O)O

Experiments:
BK receptors [1] = experiment: Radioligand competition binding assay with [3H]BK in rat brain membranes; conditions: for log[IC50], BK receptors, [3H]BK / IC50: pH 6.8, rat brain membranes, 1 nM [3H]BK; for IC50: read-out: IC50, BK receptors, [3H]BK; for affinity at the BK receptors (in words): D-amino acid substitutions
naïve rats = experiment: von Frey filament and Infra-Red tests in naïve rats; format: in vivo, rat; conditions: i.th. injection 3 nmol, alone
In short: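 Nonfasted male Sprague-Dawley rats (250–300 g) carried i.th. catheters placed through the atlanto-occipital membrane to lumbar level under ketamine/xylazine (80/12 mg/kg i.p.). Naïve rats received Dyn A-(2–13) with or without test compound (3 nmol/5 µL i.th.). Tests were run every 20 min up to 120 min. Infrared paw withdrawal latency was calibrated to ~20 s on the uninjured paw; von Frey thresholds used the up-down/Dixon method. One-way ANOVA, p ≤ 0.05.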

[2] = In vitro stability in rat plasma; format: in vitro ADME; conditions: rat; for half-life: plasma, t1/2 in rat plasma, 37 °C
[3] = In vitro stability in human plasma; format: in vitro ADME; conditions: human plasma
In short: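 Test compound stock (50 mg/mL in water) was diluted 5-fold into lithium-heparin human plasma and incubated at 37 °C. Samples were taken at 1, 2, 4, 6, 12 and 24 h, quenched with EtOH and centrifuged. Supernatant was run on C-18 RP-HPLC (10–90% acetonitrile, 40 min). t1/2 = 0.693/b, where b is the slope of ln(fraction parent remaining) versus time. Three independent experiments.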

BK receptors [4] = conditions: competition assay using 1 nM [3H]DALKD, cited from earlier work

Compound | log[IC50], BK receptors, [3H]BK (BK receptors [1]) | IC50 (BK receptors [1]) [nM] | half-life ([2]; 24 h study) [min] | remaining at 24 h, 10 mg/mL ([2]; rat plasma) [%] | other results
CCCC[C@H](NC(=O)[C@@H](N)Cc1ccccc1)C(=O)N[C@@H](CCCNC(=N)N)C(=O)N[C@H](C(=O)N[C@@H](CCCNC(=N)N)C(=O)N1CCC[C@H]1C(=O)N[C@@H](CCCCN)C(=O)O)[C@@H](C)CC [compound 2, H-Phe-Nle-Arg-Ile-Arg-Pro-Lys-OH] | −6.79 ± 0.10 | 160 | – | – | –
Dyn A-(2–13) [reference compound] | – | – | – | – | paw withdrawal latency (Infra-Red test) (naïve rats): reduced; paw withdrawal threshold (von Frey filament test) (naïve rats): reduced
CCCC[C@H](NC(=O)[C@H](Cc1ccccc1)NC(C)=O)C(=O)N[C@@H](CCCNC(=N)N)C(=O)N[C@@H](CCCC)C(=O)N[C@@H](CCCNC(=N)N)C(=O)N1CCC[C@H]1C(=O)N[C@@H](CCCNC(=N)N)C(=O)O [compound 5, Ac-Phe-Nle-Arg-Nle-Arg-Pro-Arg-OH] (Ac-F[Nle]R[Nle]RPR-OH) | – | – | 204 | 0 | –
CC[C@H](C)[C@H](NC(=O)[C@H](CCCNC(=N)N)NC(=O)[C@H](CC(C)C)NC(=O)[C@@H](N)Cc1ccccc1)C(=O)N[C@H](CCCNC(=N)N)C(=O)N1CCC[C@H]1C(=O)N[C@@H](CCCCN)C(=O)O [compound 13, H-Phe-Leu-Arg-Ile-D-Arg-Pro-Lys-OH] | −5.23 ± 0.12 | 5900 | – | – | –
CC[C@H](C)[C@H](NC(=O)[C@H](CCCNC(=N)N)NC(=O)[C@H](CC(C)C)N(C)C(=O)[C@@H](N)Cc1ccccc1)C(=O)N[C@@H](CCCNC(=N)N)C(=O)N1CCC[C@H]1C(=O)N[C@@H](CCCCN)C(=O)O [compound 21, H-Phe-NMeLeu-Arg-Ile-Arg-Pro-Lys-OH] | – | – | > 240000 | 100 ± 16 | half-life ([2]; calculated from a 5 day stability test): 3900 min; remaining at 120 h, 10 mg/mL ([2]; rat plasma): 31%; Intact (%) ([3]; after a 24 h incubation): more than 95%; remaining at 24 h, 10 mg/mL ([3]; human): 96 ± 5%
CCCC[C@H](NC(=O)[C@H](CCCNC(=N)N)NC(=O)[C@H](CC(C)C)NC(=O)[C@@H](N)Cc1ccccc1)C(=O)N[C@@H](CCCNC(=N)N)C(=O)N1CCC[C@H]1C(=O)N[C@@H](CCCCN)C(=O)O [compound 3, H-Phe-Leu-Arg-Nle-Arg-Pro-Lys-OH] (H-FLR[Nle]RPK-OH) | −7.05 ± 0.09 | – | – | – | –
CC[C@H](C)[C@H](NC(=O)[C@H](CCCNC(=N)N)NC(=O)[C@H](CC(C)C)NC(=O)[C@H](Cc1ccccc1)NC)C(=O)N[C@@H](CCCNC(=N)N)C(=O)N1CCC[C@H]1C(=O)N[C@@H](CCCCN)C(=O)O [compound 20, H-NMePhe-Leu-Arg-Ile-Arg-Pro-Lys-OH] | −6.06 ± 0.14 | 870 | 900 | 31 ± 11 | –
CC[C@H](C)[C@H](NC(=O)[C@@H](CCCNC(=N)N)NC(=O)[C@H](CC(C)C)NC(=O)[C@H](N)Cc1ccccc1)C(=O)N[C@@H](CCCNC(=N)N)C(=O)N1CCC[C@H]1C(=O)N[C@@H](CCCCN)C(=O)O [compound 18, H-D-Phe-Leu-D-Arg-Ile-Arg-Pro-Lys-OH] | – | > 10000 | – | – | affinity at the BK receptors (in words) (BK receptors [1]): completely abolished affinity
CC[C@H](C)[C@H](NC(=O)[C@H](CCCNC(=N)N)NC(=O)[C@H](CC(C)C)NC(=O)[C@@H](N)Cc1ccccc1)C(=O)N[C@@H](CCCNC(=N)N)C(=O)N1CCC[C@H]1C(=O)N[C@H](CCCCN)C(=O)O [compound 11, H-Phe-Leu-Arg-Ile-Arg-Pro-D-Lys-OH] | −6.03 ± 0.14 | 830 | – | 0 | –
CCCC[C@H](NC(=O)[C@H](CCCNC(=N)N)NC(=O)[C@H](CCCC)NC(=O)[C@@H](N)Cc1ccccc1)C(=O)N[C@@H](CCCNC(=N)N)C(=O)N1CCC[C@H]1C(=O)N[C@@H](CCCNC(=N)N)C(=O)O [compound 4, H-Phe-Nle-Arg-Nle-Arg-Pro-Arg-OH] (H-F[Nle]R[Nle]RPR-OH) | – | – | 72 | 0 | log[IC50], BK receptors (BK receptors [4]): −7.06 ± 0.10; IC50 (BK receptors [4]; read-out: IC50, BK receptors): 86 nM
CC[C@H](C)[C@H](NC(=O)[C@H](CCCN)NC(=O)[C@H](CC(C)C)NC(=O)[C@@H](N)Cc1ccccc1)C(=O)N[C@@H](CCCN)C(=O)N1CCC[C@H]1C(=O)N[C@@H](CCCN)C(=O)O [compound 6, H-Phe-Leu-Orn-Ile-Orn-Pro-Orn-OH] (H-FL[Orn]I[Orn]P[Orn]-OH) | −6.29 ± 0.12 | 510 | – | – | –
CC[C@H](C)[C@H](NC(=O)[C@H](CCCNC(=N)N)NC(=O)[C@H](CC(C)C)NC(=O)[C@@H](N)Cc1ccccc1)C(=O)N[C@@H](CCCNC(=N)N)C(=O)N1[C@H](C(=O)N[C@@H](CCCCN)C(=O)O)C[C@@H]2CCCC[C@@H]21 [compound 10, H-Phe-Leu-Arg-Ile-Arg-Oic-Lys-OH] (H-FLRIR[Oic]K-OH) | −5.82 ± 0.10 | 1500 | – | – | –
CC[C@H](C)[C@H](NC(=O)[C@H](CCCNC(=N)N)NC(=O)[C@H](CC(C)C)NC(=O)[C@@H](N)Cc1ccccc1)C(=O)N[C@@H](CCCNC(=N)N)C(=O)N1CCC[C@@H]1C(=O)N[C@@H](CCCCN)C(=O)O [compound 12, H-Phe-Leu-Arg-Ile-Arg-D-Pro-Lys-OH] | – | > 10000 | – | – | –
CC[C@H](C)[C@H](NC(=O)[C@H](CCCNC(=N)N)NC(=O)[C@H](CC(C)C)NC(=O)[C@H](N)Cc1ccccc1)C(=O)N[C@@H](CCCNC(=N)N)C(=O)N1CCC[C@H]1C(=O)N[C@@H](CCCCN)C(=O)O [compound 17, H-D-Phe-Leu-Arg-Ile-Arg-Pro-Lys-OH] | −6.60 ± 0.14 | 250 | 1140 | 44 ± 12 | –
CC[C@H](C)[C@H](NC(=O)[C@@H](CCCNC(=N)N)NC(=O)[C@H](CC(C)C)NC(=O)[C@@H](N)Cc1ccccc1)C(=O)N[C@@H](CCCNC(=N)N)C(=O)N1CCC[C@H]1C(=O)N[C@@H](CCCCN)C(=O)O [compound 15, H-Phe-Leu-D-Arg-Ile-Arg-Pro-Lys-OH] | −6.51 ± 0.19 | 310 | 1860 | 62 ± 25 | –
H-FLRIR[2Thi]K-OH [compound 9] | −5.99 ± 0.20 | 1000 | – | – | –
CC[C@H](C)[C@H](NC(=O)[C@H](CCCNC(=N)N)NC(=O)[C@H](CC(C)C)NC(=O)[C@@H](N)Cc1ccccc1)C(=O)N[C@@H](CCCNC(=N)N)C(=O)N1Cc2ccccc2C[C@@H]1C(=O)N[C@@H](CCCCN)C(=O)O [compound 8, H-Phe-Leu-Arg-Ile-Arg-D-Tic-Lys-OH] (H-FLRIR[dTic]K-OH) | – | > 10000 | – | – | –
CC[C@H](C)[C@H](NC(=O)[C@H](CCCNC(=N)N)NC(=O)[C@@H](CC(C)C)NC(=O)[C@H](N)Cc1ccccc1)C(=O)N[C@@H](CCCNC(=N)N)C(=O)N1CCC[C@H]1C(=O)N[C@@H](CCCCN)C(=O)O [compound 19, H-D-Phe-D-Leu-Arg-Ile-Arg-Pro-Lys-OH] | – | > 10000 | – | – | affinity at the BK receptors (in words) (BK receptors [1]): completely abolished affinity
CC[C@@H](C)[C@@H](NC(=O)[C@H](CCCNC(=N)N)NC(=O)[C@H](CC(C)C)NC(=O)[C@@H](N)Cc1ccccc1)C(=O)N[C@@H](CCCNC(=N)N)C(=O)N1CCC[C@H]1C(=O)N[C@@H](CCCCN)C(=O)O [compound 14, H-Phe-Leu-Arg-D-Ile-Arg-Pro-Lys-OH] | – | > 10000 | 198 | 0 | –
